This is an account of results in ChEMBL document CHEMBL3351588, “Design, synthesis and biological evaluation of N-alkyl or aryl substituted isoindigo derivatives as potential dual cyclin-dependent kinase 2 (CDK2)/glycogen synthase kinase 3β (GSK-3β) phosphorylation inhibitors” (Eur J Med Chem, 2014).

Usually IC50 stands for the point on the concentration scale where inhibition reaches its midpoint. Read a high IC50 as weaker potency in that assay.

Assay [1] concerns K562. Briefly: Induction of cell cycle arrest in human K562 cells assessed as accumulation at G0/G1 phase at 20 uM after 24 hrs by propidium iodide staining based flow cytometry (reference value: 36.14%). It counts as functional. (Flow cytometry measures light scatter and fluorescence of single cells or particles in a stream.)
For assay [2], the system named is K562. Briefly: Induction of cell cycle arrest in human K562 cells assessed as accumulation at G2/M phase at 20 uM after 24 hrs by propidium iodide staining based flow cytometry (reference value: 18.96%). It counts as functional.
In assay [3] the test system is K562. The experiment in a line: Induction of cell cycle arrest in human K562 cells assessed as accumulation at G2/M phase at 30 uM after 24 hrs by propidium iodide staining based flow cytometry (reference value: 18.96%). It counts as functional.
In assay [4] the test system is K562. Briefly: Induction of apoptosis in human K562 cells assessed as viable cells level at 5 uM after 24 hrs by Annexin V-FITC/propidium iodide staining based flow cytometry (reference value: 97.64%). The format is functional. In outline: (§1)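 K562 cells exposed for 24 h or 48 h to 0, 5.0, 10.0, 15.0, 20.0 or 30.0 µM; vehicle DMSO 0.5% v/v. Cells stained with FITC-Annexin V, then counterstained with PI, and analysed by FACScan flow cytometry. Quadrants: Annexin V−/PI− viable; Annexin V+/PI− early apoptotic; Annexin V+/PI+ late apoptotic/necrotic.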

Assay [5] has as its system K562. The experiment in a line: Induction of apoptosis in human K562 cells assessed as early apoptotic cells level at 5 uM after 24 hrs by Annexin V-FITC/propidium iodide staining based flow cytometry (reference value: […]). The format is functional.
Assay [6] deals with K562. Briefly: Induction of apoptosis in human K562 cells assessed as necrotic cells level at 5 uM after 24 hrs by Annexin V-FITC/propidium iodide staining based flow cytometry (reference value: 0.0%). The format is functional. In outline:
as §1

The test system of assay [7] is K562. The experiment in a line: Induction of apoptosis in human K562 cells assessed as early apoptotic cells level at 15 uM after 24 hrs by Annexin V-FITC/propidium iodide staining based flow cytometry (reference value: […]). The format is functional.
In assay [8] the test system is K562. The experiment in a line: Induction of apoptosis in human K562 cells assessed as necrotic cells level at 15 uM after 24 hrs by Annexin V-FITC/propidium iodide staining based flow cytometry (reference value: 0.0%). The format is functional. In outline:
as §1

The subject of assay [9] is K562. Briefly: Induction of apoptosis in human K562 cells assessed as viable cells level at 20 uM after 24 hrs by Annexin V-FITC/propidium iodide staining based flow cytometry (reference value: 97.64%). It counts as functional. The method, boiled down: as §1
The subject of assay [10] is K562. Briefly: Induction of apoptosis in human K562 cells assessed as early apoptotic cells level at 20 uM after 24 hrs by Annexin V-FITC/propidium iodide staining based flow cytometry (reference value: […]). The format is functional.
In assay [11] the test system is K562. Briefly: Induction of apoptosis in human K562 cells assessed as late apoptotic cells level at 10 uM after 48 hrs by Annexin V-FITC/propidium iodide staining based flow cytometry (reference value: 0.54%). The format is functional. The method, boiled down:
as §1

The test system of assay [12] is K562. The experiment in a line: Induction of apoptosis in human K562 cells assessed as necrotic cells level at 30 uM after 48 hrs by Annexin V-FITC/propidium iodide staining based flow cytometry (reference value: 0.01%). The format is functional. The method, boiled down:
as §1

The test system of assay [13] is K562. The experiment in a line: Reduction in cyclin A protein expression in human K562 cells at 5 to 30 uM after 24 hrs by Western blotting method. It counts as functional, cell-based. In general terms: Immunoblotting shows a protein as a band on a membrane.
The test system of assay [14] is K562. The experiment in a line: Reduction in beta-catenin protein expression in human K562 cells at 5 to 30 uM after 24 hrs by Western blotting method. It counts as functional, cell-based.
The test system of assay [15] is K562. The experiment in a line: Cytotoxicity against human K562 cells after 48 hrs by SRB assay. It counts as functional, cell-based. The conditions noted are these: K562, 48 h. The method, boiled down: (§2)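 Cells seeded at 5 × 10³ per well and allowed to attach for 12 h, then exposed to a range of drug concentrations in their own medium for 48 h. Fixed with ice-cold TCA for 1 h at 4 °C, washed, then stained with 0.4% SRB for 30 min at room temperature. IC50 is the mean of three independent experiments.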
For orientation: The SRB assay estimates cell density from bound dye.

Assay [16] can be described thus: Cytotoxicity against human VEC cells after 48 hrs by SRB assay. The format is cell-based. In outline: as §2

For `COc1ccc(N2C(=O)/C(=C3/C(=O)Nc4ccccc43)c3ccccc32)cc1`, the Activity in [1] came to 32.01%; in assay [2], 11.65%; in [3] it was 11.8%; in assay [4], 96.21%; in assay [5], 2.25%; in assay [6] it was 0%. Further, the Activity is on record as 5.34% in assay [7]; 0.01% in [8]; 72.9% in assay [9]; 14.44% in assay [10]; 1.39% in [11]; 1.3% in assay [12]. The inhibition result in [13] and in assay [14] was “Dose-dependent effect” throughout. Moreover, the IC50 was 7.8 µM in assay [15] and greater than 200 µM in [16].
